E coli WT exp: growth inhibitors of E. coli BW25113 wild type. OD600 absorbance. growth inhibition, % at 100 µM. 0.15% of 98,000 active. AID 710;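 active = growth inhibition above about 50% at one test dose, limit read from the data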;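 note: growth measured after 20 h incubation at 37 °C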
BAP1 block: blocks human BAP1 ubiquitin-AMC hydrolysis; recombinant BAP1, Ub-AMC hydrolysis fluorescence kinetic; hits give low values; calls only at 20 µM; 0.48% of 72,000 active; AID 436;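 active = activity remaining at or below 50% of control, provided the compound also passes the data quality filters; inactive = the rest, including low values that fail the filters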;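 note: 100% = DMSO wells rate and 0% = substrate alone blank rate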
M1 antagonist: M1 muscarinic receptor (rat) antagonism; CHO-M1 cells, Fluo-4 calcium, ACh EC80 antagonist mode; hits give low values; B-score at 10 µM; 3.4% of 64,000 active;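 active = calcium fluorescence response, raw or row-and-column corrected B-score, differing from the plate sample mean either way at a set confidence level, mostly lower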
M1 agonist: agonists of M1 muscarinic receptor. CHO-M1 cells, Fluo-4 calcium fluorescence, agonist mode; hits give high values. B-score at 10 µM. 3% of 64,000 active. AID 626;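 active = fluorescence rise, raw or as B-score row- and column-corrected plate score, outside the 99.7% band of its plate's samples, either direction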
Hsp90 inh: displaces geldanamycin probe from tumor Hsp90; P07900; NCI-N417 lysate Hsp90, Cy3B-geldanamycin FP displacement; inhibition, % at 30 µM; 0.35% of 64,000 active; AID 429;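 active = inhibition above 50%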;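 note: 0% = tracer plus lysate wells and 100% = tracer alone without lysate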
tolC growth inh: growth inhibitors of E. coli BW25113 tolC mutant; OD615; growth inhibition, % at 10 µM (by protocol); 2.2% of 65,000 active; AID 573;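 active = growth inhibition at or above a cutoff equal to the mean over every tested compound plus 3 SD, cut at about 60% in these data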;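 note: growth measured after 20 h incubation at 37 °C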
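Doses: one dose of 10 µM final / Material: E. coli BW25113 ΔtolC::kan, tolC deletion mutant strain / Buffer or medium: LB with kanamycin 50 µg/mL / Evaluation: percent growth inhibition / Detection: optical density read at 615 nm / Incubation: 37 °C, 20 h exposure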
M1 agonist conf: rat M1 muscarinic agonism, confirmation; shares compounds with M1 agonist; CHO-M1 cells, Fluo-4 calcium fluorescence, agonist mode; actives lie on both sides; fluorescence change (max-min) at 10 µM; 19% of 1,700 active; AID 1488;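 active = fluorescence change differs from the solvent-only DMSO control mean at a set confidence level in both duplicate runs; inconclusive = differs from solvent-only control mean in just one of two runs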;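 note: an EC20 dose of acetylcholine follows compound addition during the same imaging run; raw fluorescence intensity difference in instrument units with no normalization to controls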
M4 ag counter: counter-screen for M1 agonists: activity at rat M4 receptor. shares compounds with M1 agonist. CHO M4/Gqi5 cells, Fluo-4 calcium fluorescence, agonist mode; actives lie on both sides. fluorescence change (max-min) at 10 µM. 9% of 1,700 active;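 active = fluorescence change differing from the plate's solvent-only control wells at 99.7% confidence in both duplicates, whether higher or lower; inconclusive = differs from solvent controls in only one of two duplicates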
Target sequence (P08485 whole entry, looked up): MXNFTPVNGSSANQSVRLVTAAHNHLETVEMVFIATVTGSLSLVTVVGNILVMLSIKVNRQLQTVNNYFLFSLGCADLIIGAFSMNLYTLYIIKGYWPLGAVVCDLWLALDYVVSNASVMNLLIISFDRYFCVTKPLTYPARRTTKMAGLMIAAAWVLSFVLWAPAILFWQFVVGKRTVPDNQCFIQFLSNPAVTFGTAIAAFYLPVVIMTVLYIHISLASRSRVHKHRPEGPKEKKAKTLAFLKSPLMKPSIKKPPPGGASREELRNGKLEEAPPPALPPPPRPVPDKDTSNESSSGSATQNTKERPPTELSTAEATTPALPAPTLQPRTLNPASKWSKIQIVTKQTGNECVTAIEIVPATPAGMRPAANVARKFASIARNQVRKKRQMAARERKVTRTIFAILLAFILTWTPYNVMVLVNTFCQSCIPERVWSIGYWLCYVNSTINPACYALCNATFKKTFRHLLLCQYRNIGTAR
The depositor's hits bear a star; i = inactive; ? = inconclusive; · = no result given. In the library only some 5.1% were active in any assay of this set; here they are far more common.

SMILES	E coli WT exp	BAP1 block	M1 antagonist	M1 agonist	Hsp90 inh	tolC growth inh	M1 agonist conf	M4 ag counter
CCN(CC)c1ccc(-c2nn3c(-c4cccnc4)nnc3s2)cc1	-7	i	-6.2*	8.6*	-7	18	-11	-32
CCCn1cc(SCC(=O)Nc2nnc(C)s2)c2ccccc21	4	i	0.34	0.72	-4	-10	·	·
COCCOC(=O)C1=C(C)NC(=O)CC1c1cccc(Cl)c1 (stereo not given)	·	i	·	·	·	·	·	·
COc1cccc(=O)c2c(C)oc(C)c12	2	i	0.71	44*	-2	-5	536*	502*
Cc1ccc(CNC(=O)c2cc3c(=O)n4ccccc4nc3n(Cc3ccco3)c2=N)cc1	·	i	0.33	4.8*	-4	4	198*	91
CCC(C(=O)OC)n1cnc2c(nnn2-c2ccc(OC)cc2)c1=O (stereo not given)	6	i	0.31	4.3*	-1	-15	-3.1	-35
CCOc1ccc2nc(NC(=O)CS(=O)(=O)c3ccc(C)cc3)sc2c1	-19	·	·	·	·	·	·	·
CCOC(=O)c1c(C)n(-c2ccc(C)cc2)c2c(C(C(C)=O)C(=O)O)c(Br)c(O)c(O)c12 (stereo not given)	5	·	·	·	·	·	·	·
CC1=C(C(=O)Nc2ccccc2)C(c2ccc(O)cc2)N2C(=O)CSC2=N1 (stereo not given)	-7	·	·	·	·	·	·	·
COc1ccc(N(C)S(=O)(=O)c2cccc3cccnc23)c(OC)c1	7	i	-1.2	5.2*	-1	-1	?	-61
Cc1nnc(SCCCn2c(N3CCN(c4ccccc4)CC3)nc3c2c(=O)[nH]c(=O)n3C)s1	-3	·	-2.1*	11*	0	2	-19	?
COc1ccc(C2C(C(=O)NC(C)C)c3ccccc3C(=O)N2C)cc1OC (stereo not given)	-1	·	1.4	3.4*	·	-11	-12	-24
Cc1oc(-c2ccc(Cl)cc2)nc1CN1CCC(C(=O)N2CCc3ccccc3C2)CC1	11	i	-3.7*	5.7*	-1	42	?	-72
O=C(c1cnn2c(C(F)(F)F)cc(-c3ccc4c(c3)OCO4)nc12)N1CCCCC1	-2	i	-1.2	0.014	-1	-5	·	·
COc1ccccc1C(=O)NC(=Nc1nc2ccccc2o1)NC(=O)c1ccccc1OC	-5	i	-0.46	6.4*	-2	-4	?	-50
COc1cccc(NC(=O)c2cccs2)c1	7	i	-0.13	2.4*	5	5	?	?
Cc1cc(C(=O)Nc2sc3c(c2C#N)CCCCC3)cs1	-9	i	0.42	-0.35	-32	3	·	·
COc1ccc(C(=O)Nc2cccc3c2C(=O)c2ccccc2C3=O)cc1	·	i	·	·	·	·	·	·
COC(=O)C1=C(C)NC(=O)CC1c1cccc(Cl)c1Cl (stereo not given)	5	i	0.0012	3.8*	0	3	?	-47
CC(C)N1CCc2c(sc(NC(=O)c3ccc(S(=O)(=O)N4CCOCC4)cc3)c2C(N)=O)C1	-9	i	-0.21	8.9*	-3	-3	13	3.8
COC(=O)c1sc(-c2ccccc2)cc1NC(=O)c1ccc(S(=O)(=O)N2CCc3ccccc3C2)cc1	·	i	·	·	·	·	·	·
COc1ccc(C2NC(=S)N(C)C(C)=C2C(=O)Nc2ccccc2)cc1 (stereo not given)	·	i	·	·	·	·	·	·
Cc1sc(N=Cc2ccc(O)cc2)c(C#N)c1C	·	i	·	·	·	·	·	·
O=C(OCCNC(=O)c1ccc2ccccc2n1)c1cccnc1	1	·	0.1	3.2*	·	-10	?	-48
CCCCCCc1cc2cc(C(N)=O)c(=N)oc2cc1O	17	·	·	·	·	·	·	·
SMILES	E coli WT exp	BAP1 block	M1 antagonist	M1 agonist	Hsp90 inh	tolC growth inh	M1 agonist conf	M4 ag counter
CCc1c(C)nc2ncnn2c1NCCc1ccc(OC)cc1	4	i	-2.8*	4.8*	-4	-4	-9.3	?
O=C(c1ccccc1C(=O)N1CCN(c2ccccc2)CC1)N1CCN(c2ccccc2)CC1	2	i	0.26	3.7*	-9	0	5.4	-41
CCn1c(N2CCC(Cc3ccccc3)CC2)nc2c1c(=O)[nH]c(=O)n2C	5	i	-0.9	5.4*	2	20	?	-84
Cc1cc(C)n(-c2ncnc3sc4c(c23)CCCC4)n1	1	i	-0.45	-0.055	-5	4	·	·
Cn1c2ccc(Cl)cc2c2nc3ccccc3nc21	-8	i	-0.88	18*	-1	34	11	2.6
Cc1occc1C(=O)NCc1ccccn1	8	i	0.19	2.2*	-21	-10	-2.8	-36
COc1ccc(CNC(=O)C(C#N)c2nc3ccccc3nc2N2CCCC2)cc1 (stereo not given)	-11	i	-6.9*	165*	3	-8	373*	562*
COCCn1c(=N)c(C(=O)NCc2ccco2)cc2c(=O)n3ccccc3nc21	3	·	-1.7	3.6*	-7	19	66*	32
CC1(C)CC(=O)C2=C(C1)N(c1cccc(O)c1)C1=C(C2)C(=O)CC(C)(C)C1	0	i	-0.53	22*	-1	-10	221*	170*
CCOC(=O)N1CCC(NC(=O)c2cc3c(=O)n(C)c4ccccc4c3n2C)CC1	-5	i	6.6e-05	2*	-2	12	?	-25
COc1ccc(-c2ccc(-c3noc(-c4ccccc4)n3)c(OC)n2)cc1	-15	i	-0.02	-2.9*	0	-10	8.5	-5.6
CCCc1[nH][nH]c(=O)c1C(c1ccc(Br)cc1)C(C#N)C#N (stereo not given)	4	·	·	·	·	·	·	·
O=C(c1noc2c1CCc1ccccc1-2)N1CCOCC1	4	i	0.32	-0.12	-1	-24	·	·
Nc1c(S(=O)(=O)c2ccccc2)c2nc3ccccc3nc2n1Cc1ccco1	-9	·	0.058	2.9*	·	28	24	-40
CCc1ccc(C2NC(=O)NC(C)=C2C(=O)OCc2ccccc2)cc1 (stereo not given)	·	i	·	·	·	·	·	·
Cc1ccc(C(=O)Nc2nc(-c3cc4cc(Cl)ccc4oc3=O)cs2)cc1	·	i	·	·	·	·	·	·
Cc1c(C(=O)NCCc2ccccc2)oc2ccc(S(=O)(=O)N3CCOCC3)cc12	-8	·	-1.7	2.3*	·	11	-31*	?
CSc1cccc(NS(=O)(=O)c2ccc3c(c2)oc(=O)n3C)c1	10	i	-1.2	-4*	2	9	-15	-35
Nc1c(C(=O)NCC2CCCO2)c2nc3ccccc3nc2n1-c1ccccc1 (stereo not given)	-5	·	-2.7	11*	-6	-8	?	-70
COc1ccc(C2C(C#N)=C(N)Oc3cc(C)n(Cc4ccncc4)c(=O)c32)cc1 (stereo not given)	-1	i	0.0088	0.27	1	2	·	·

Assay outcomes as filed in PubChem.
